# Experimental data reported in ChEMBL document CHEMBL1275555, “Genetic heterogeneity in pbp genes among clinically isolated group B Streptococci with reduced penicillin susceptibility” (2008).
# Tests used:
# [1] = system: Streptococcus sp. 'group B'; experiment: Antimicrobial activity against Group B streptococcus R8 harboring T77I, S353F and A514V in PBP 2X; V80A and G613R in PBP 2B; and L45P, N163K, N723S and G527V in PBP 1A by broth microdilution method; type: functional
# Method in brief: (§1)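 Broth microdilution MICs following CLSI guidelines, using a commercial panel system; GBS clinical isolates and reference strains grown in Todd-Hewitt broth at 37°C. Each strain tested five times to confirm reproducibility, with S. pneumoniae ATCC 49619 as quality-control strain. No β-lactamase activity by acidimetric method in any strain.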
# [2] = system: Streptococcus sp. 'group B'; experiment: Antimicrobial activity against Group B streptococcus serotype Ia R7 harboring T77I, F395V and S353F in PBP 2X; V80A and G613R in PBP 2B; and L45P, N163K, N723S and Y470F in PBP 1A by broth microdilution method; type: functional; method in brief: as §1
# [3] = system: Streptococcus sp. 'group B'; experiment: Antimicrobial activity against Group B streptococcus serotype VI R6 harboring F395L, V405A, R433H, H438Y, A374V and G648A mutations in PBP 2X and T567I mutation in PBP 2B by broth microdilution method; type: functional; method in brief: as §1
# [4] = system: Streptococcus sp. 'group B'; experiment: Antimicrobial activity against Group B streptococcus serotype VI R5 harboring F395L, V405A, R433H, H438Y, and G648A mutations in PBP 2X and T567I mutation in PBP 2B by broth microdilution method; type: functional; method in brief: as §1
# [5] = system: Streptococcus sp. 'group B'; experiment: Antimicrobial activity against Group B streptococcus serotype VI R4 harboring Q557E mutation in PBP 2X and T567I, Y262N mutations in PBP 2B by broth microdilution method; type: functional; method in brief: as §1
# [6] = system: Streptococcus sp. 'group B'; experiment: Antimicrobial activity against Group B streptococcus serotype Ib R3 harboring Q557E, A400V mutations in PBP 2X and T567I, G539E mutations in PBP 2B by broth microdilution method; type: functional; method in brief: as §1
# [7] = system: Streptococcus sp. 'group B'; experiment: Antimicrobial activity against Group B streptococcus serotype VI R2 harboring F395L, V405A, R433H, H438Y, and G648A mutations in PBP 2X and T567I mutation in PBP 2B by broth microdilution method; type: functional; method in brief: as §1
# [8] = system: Streptococcus sp. 'group B'; experiment: Antimicrobial activity against Group B streptococcus serotype VI R1 harboring F395L, V405A, R433H, H438Y, and G648A mutations in PBP 2X and T567I mutation in PBP 2B by broth microdilution method; type: functional; method in brief: as §1
# [9] = system: Streptococcus sp. 'group B'; experiment: Antimicrobial activity against Group B streptococcus serotype Ib C2 harboring E63K mutation in PBP 2A and L41S mutation in PBP 1B by broth microdilution method; type: functional; method in brief: as §1
# [10] = system: Streptococcus sp. 'group B'; experiment: Antimicrobial activity against Group B streptococcus serotype V C1 harboring E63K mutation in PBP 2A and L41S mutation in PBP 1B by broth microdilution method; type: functional; method in brief: as §1
# [11] = system: Streptococcus sp. 'group B'; experiment: Antimicrobial activity against Group B streptococcus serotype VI N4 harboring E63K mutation in PBP 2A and L41S mutation in PBP 1B by broth microdilution method; type: functional; method in brief: as §1
# [12] = system: Streptococcus sp. 'group B'; experiment: Antimicrobial activity against Group B streptococcus serotype III N3 by broth microdilution method; type: functional
# Method in brief: (§2)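 Broth microdilution MICs read on a commercial dried panel system (type 3J), following CLSI guidelines. Isolates were grown in Todd-Hewitt broth at 37°C. Each strain was tested five times for reproducibility, with S. pneumoniae ATCC 49619 as the quality-control strain. β-lactamase activity was checked by the acidimetric method.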
# [13] = system: Streptococcus sp. 'group B'; experiment: Antimicrobial activity against Group B streptococcus serotype Ib N2 harboring E63K mutation in PBP 2A and L41S mutation in PBP 1B by broth microdilution method; type: functional; method in brief: as §1
# [14] = system: Streptococcus sp. 'group B'; experiment: Antimicrobial activity against Group B Streptococcus serotype Ia N1 harboring E63K mutation in PBP 2A and L41S mutation in PBP 1B by broth microdilution method; type: functional; method in brief: as §1
# [15] = system: Streptococcus sp. 'group B'; experiment: Antimicrobial activity against Group B Streptococcus serotype III NEM 316 by broth microdilution method; type: functional; method in brief: as §2
# [16] = system: Streptococcus sp. 'group B'; experiment: Antimicrobial activity against Group B Streptococcus serotype V harboring E63K mutation in PBP 2A and L41S mutation in PBP 1B by broth microdilution method
Compound,MIC [1] [µg/mL],MIC [2] [µg/mL],MIC [3] [µg/mL],MIC [4] [µg/mL],MIC [5] [µg/mL],MIC [6] [µg/mL],MIC [7] [µg/mL],MIC [8] [µg/mL],MIC [9] [µg/mL],MIC [10] [µg/mL],MIC [11] [µg/mL],MIC [12] [µg/mL],MIC [13] [µg/mL],MIC [14] [µg/mL],MIC [15] [µg/mL],MIC [16] [µg/mL]
CO/N=C(\C(=O)N[C@@H]1C(=O)N2C(C(=O)OCOC(=O)C(C)(C)C)=C(/C=C\c3scnc3C)CS[C@H]12)c1csc(N)n1 [CEFDITOREN PIVOXIL],0.5,0.5,0.25,0.25,0.25,0.25,0.25,0.25,≤ 0.06,≤ 0.06,≤ 0.06,≤ 0.06,≤ 0.06,≤ 0.06,≤ 0.06,≤ 0.06
CO/N=C(\C(=O)N[C@@H]1C(=O)N2C(C(=O)[O-])=C(C[N+]3(C)CCCC3)CS[C@H]12)c1csc(N)n1 [CEFEPIME],1,2,1,1,1,≤ 0.5,1,1,≤ 0.5,≤ 0.5,≤ 0.5,≤ 0.5,≤ 0.5,≤ 0.5,≤ 0.5,≤ 0.5
C[C@@H](O)[C@H]1C(=O)N2C(C(=O)O)=C(S[C@@H]3CN[C@H](C(=O)N(C)C)C3)[C@H](C)[C@H]12 [MEROPENEM],0.25,0.25,0.5,0.25,0.25,0.25,0.5,0.25,≤ 0.12,≤ 0.12,≤ 0.12,≤ 0.12,≤ 0.12,≤ 0.12,≤ 0.12,≤ 0.12
CC1(C)S[C@@H]2[C@H](NC(=O)Cc3ccccc3)C(=O)N2[C@H]1C(=O)O [PENICILLIN G],1,1,0.5,0.25,0.5,0.5,0.5,0.5,0.06,0.06,0.06,0.06,0.06,0.06,0.06,0.06
CC1(C)S[C@@H]2[C@H](NC(=O)[C@H](N)c3ccccc3)C(=O)N2[C@H]1C(=O)O [AMPICILLIN],0.5,0.5,0.5,0.5,0.25,0.25,0.5,0.5,0.25,0.12,0.12,0.12,0.25,0.12,0.12,0.12
CN(C)CCn1nnnc1SCC1=C(C(=O)O)N2C(=O)[C@@H](NC(=O)Cc3csc(N)n3)[C@H]2SC1 [CEFOTIAM],> 4,> 4,4,2,4,4,4,4,≤ 0.5,≤ 0.5,≤ 0.5,≤ 0.5,≤ 0.5,≤ 0.5,≤ 0.5,≤ 0.5
CO/N=C(\C(=O)N[C@@H]1C(=O)N2C(C(=O)O)=C(COC(C)=O)CS[C@H]12)c1csc(N)n1 [CEFOTAXIME],1,1,0.5,0.5,0.5,0.5,0.5,0.5,0.12,≤ 0.06,≤ 0.06,0.12,0.12,0.12,≤ 0.06,≤ 0.06
CCC[C@@H]1C[C@@H](C(=O)N[C@@H]([C@H]2O[C@H](SC)[C@H](O)[C@@H](O)[C@H]2O)[C@H](C)Cl)N(C)C1 [CLINDAMYCIN],≤ 0.12,≤ 0.12,≤ 0.12,≤ 0.12,> 1,≤ 0.12,≤ 0.12,≤ 0.12,≤ 0.12,≤ 0.12,≤ 0.12,≤ 0.12,≤ 0.12,≤ 0.12,≤ 0.12,≤ 0.12
C=CC1=C(C(=O)O)N2C(=O)[C@@H](NC(=O)/C(=N\OCC(=O)O)c3csc(N)n3)[C@H]2SC1 [CEFIXIME],> 1,> 1,> 1,> 1,> 1,> 1,> 1,> 1,0.5,0.5,0.5,0.5,1,0.5,0.5,0.5
CC[C@H]1OC(=O)[C@H](C)[C@@H](O[C@H]2C[C@@](C)(OC)[C@@H](O)[C@H](C)O2)[C@H](C)[C@@H](O[C@@H]2O[C@H](C)C[C@H](N(C)C)[C@H]2O)[C@](C)(OC)C[C@@H](C)C(=O)[C@H](C)[C@@H](O)[C@]1(C)O [CLARITHROMYCIN],1,2,≤ 0.12,≤ 0.12,> 2,≤ 0.12,≤ 0.12,≤ 0.12,≤ 0.12,≤ 0.12,≤ 0.12,≤ 0.12,≤ 0.12,≤ 0.12,≤ 0.12,≤ 0.12
